T cruzi inh: T. cruzi replication inhibition; T. cruzi beta-gal in NIH3T3, luminescence, 90 h; AID 1885; 300,000 compounds, 1.4% hits; inhibition, % (concentration not given with the values);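 active means mean inhibition across valid replicates above about 55%, limit read from the data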;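 further: signal also drops with host cell toxicity which is not excluded here; 0% = plate median of DMSO wells and 100% = zero luminescence signal; higher percent means less beta-gal luminescence so fewer parasites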
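System: Mouse NIH/3T3 fibroblasts infected with β-gal-expressing T. cruzi Tulahuen C4 | Quantity: NIH/3T3 cells, 5,000 per well | Reagent: 5000 reporter trypomastigotes per well | Dosing: Compound pinned at 50 nL/well, DMSO | Schedule: 3 h host attachment, then at least 90 h co-culture | Detection: GalScreen luminescence, 60 min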
CHT block: human CHT choline transport inhibition | Q9GZV3 | CHT-expressing cells, membrane potential dye, choline response; stronger effect = lower value | B-score at 10 µM | 310,000 compounds, 0.86% hits;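 active means B-score over 3 SD under the library average, and starting fluorescence ratio not unusually high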;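 further: choline stimulus applied at its EC90 after an EC20 pre-addition; B-score computed on integrated fluorescence ratio after choline addition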
Target sequence (Q9GZV3 whole entry, looked up): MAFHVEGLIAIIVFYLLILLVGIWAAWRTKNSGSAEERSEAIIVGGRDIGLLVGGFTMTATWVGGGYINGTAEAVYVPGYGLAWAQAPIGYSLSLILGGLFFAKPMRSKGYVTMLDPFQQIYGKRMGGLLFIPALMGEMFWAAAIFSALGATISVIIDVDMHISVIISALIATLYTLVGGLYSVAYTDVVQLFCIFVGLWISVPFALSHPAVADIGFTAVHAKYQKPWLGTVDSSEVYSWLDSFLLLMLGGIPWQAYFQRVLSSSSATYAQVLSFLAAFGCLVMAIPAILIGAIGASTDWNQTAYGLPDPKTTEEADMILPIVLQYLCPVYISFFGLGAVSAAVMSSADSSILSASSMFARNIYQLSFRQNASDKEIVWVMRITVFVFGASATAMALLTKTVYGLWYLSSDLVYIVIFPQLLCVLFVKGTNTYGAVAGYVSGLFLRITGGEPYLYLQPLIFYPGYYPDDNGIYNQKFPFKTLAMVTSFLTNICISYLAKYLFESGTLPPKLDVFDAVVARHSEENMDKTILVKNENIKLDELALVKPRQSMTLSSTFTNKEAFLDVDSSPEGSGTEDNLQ
CHT allo act: human CHT allosteric activation | B-score at 10 µM | CHT-expressing cells, membrane potential dye, choline EC20; stronger effect = higher value; LV-AA mutant CHT in HEK293 cells | 310,000 compounds, 0.49% hits | AID 488977;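 active means initial fluorescence not abnormally high and integrated response B-score, plate-corrected, over 3 SD above library mean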
PolyA inh: yeast polyadenylation inhibition | S. cerevisiae SKY197-pL101 polyadenylation reporter, beta-gal luminescence; efflux-impaired pdr1/pdr3 knockout yeast; score 100 = 6 SD above DMSO | AID 1875 | 300,000 compounds, 0.02% hits | activity score, % at 12 µM;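 active means lowest replicate activity score at least 50, where 100 means six control SD above control mean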;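 further: yeast exposed to compound for 9 h at 30 °C; higher score means more reporter readthrough which indicates perturbed polyadenylation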
CHT block conf: confirmation of human choline transporter CHT inhibitors | shares compounds with CHT block | CHT-expressing cells, choline membrane potential dye; LV-to-AA substituted CHT, HEK293 cells | AID 493221 | CHT activity remaining % of control (stronger effect = lower value), % at 10 µM | 2,400 compounds, 70% hits;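 active means choline transporter activity left, mean of duplicates at 10 µM, below buffer-only control mean minus 3 SD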;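 further: depolarization triggered by choline at its EC90 following an EC20 pre-addition; 0% = hemicholinium-3 full block and 100% = buffer-only control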
HEK293 CHT ctr: CHT inhibitor counter-screen hit in parental HEK293 cells | membrane potential ratio readout (active if shifted either direction beyond buffer ±3SD; no single direction) at 10 µM | 2,400 compounds, 4% hits | shares compounds with CHT block | AID 493222 | membrane potential dye, choline response; active = decrease or increase beyond buffer ±3SD;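 further: parental cells lack the transporter so any hit is non-specific; ratio is peak minus trough fluorescence over baseline after EC90 choline challenge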
* hit, by the source's call; i = inactive; / = no result given. A selection: hits, their analogues and other compounds. The true share with any hit is near 2.6%.

SMILES	T cruzi inh	CHT block	CHT allo act	PolyA inh	CHT block conf	HEK293 CHT ctr
Cc1ccc(C(=O)c2c3ccc(C(F)(F)F)cc3[n+]([O-])n2CCCN)cc1	-13	-5.9*	i	-21	40%*	2.6*
COc1ccc(S(=O)(=O)N(C)c2ccc(C(=O)Nc3c(C)n(C)n(-c4ccccc4)c3=O)cc2)cc1	2	i	i	-3	/	/
CCOC(=O)c1sc(NC(=O)CCN2C(=O)c3cccc([N+](=O)[O-])c3C2=O)c(C(=O)OCC)c1C	-1	-7.4*	i	8	56%*	i
CCc1nnc(NS(=O)(=O)c2ccc(NC(=O)/C=C/c3ccccc3Cl)cc2)s1	6	-5.6*	i	0	51%*	i
CNC(=O)COc1ccc(Nc2nnc(-c3ccc(C)c(S(N)(=O)=O)c3)c3ccccc23)cc1	-2	i	i	9	/	/
CCN(Cc1ccncc1)C(=O)c1cc(COc2ccc(F)cc2Cl)on1	47	-5.7*	i	-7	49%*	i
CC(C)c1ccc(S(=O)(=O)/N=C2\C=C(NS(=O)(=O)c3ccccc3)C(=O)c3ccccc32)cc1	-8	-10*	i	-14	39%*	i
COc1ccc(C2=Nn3c(nnc3C3CCCCC3)SC2)cc1OC	7	-6.8*	i	2	52%*	i
Cc1cccc(C(=O)NCCC(=O)Nc2ccc(F)c([N+](=O)[O-])c2)c1	3	i	i	14	/	/
N#Cc1c(NCCN)nc(-c2ccccc2)c2c1CCCC2	15	-6.3*	i	1	40%*	i
Cc1n[nH]c(C)c1S(=O)(=O)N1CCCC(C(=O)N2CCN(c3ccc(Cl)cc3)CC2)C1 (stereo not given)	/	-5.2*	i	/	i	i
CC(C)NC(=O)c1ccc(COc2ccc(C(C)(C)C)cc2)o1	7	i	i	2	/	/
CC(C)(C)NCC(O)Cn1cc(C=O)c2ccccc21 (stereo not given)	-10	-5.7*	i	-6	50%*	i
CN(CCOc1ccc(Cl)cc1)C(=O)C1CCN(C(=O)c2ccc(F)cc2)CC1	11	i	i	3	/	/
COc1ccc(CNC(=O)COC(=O)CC2CCCC2)cc1	3	-5.4*	i	11	i	i
O=C(Nc1ccc(S(=O)(=O)Nc2cnc3ccccc3n2)cc1)c1cc(F)c(F)cc1Cl	9	-6.6*	i	9	27%*	i
O=C(CNc1ccccc1)N/N=C/c1ccc([N+](=O)[O-])cc1	-11	i	i	-3	/	/
Cc1cc(C)cc(NC(=O)/C=C/c2ccc([N+](=O)[O-])s2)c1	47	i	i	-27	/	/
CC1=C(C#N)C(c2ccc(O)cc2)C2=C(CCCC2=O)N1 (stereo not given)	14	i	i	-2	/	/
CCN1CCN(C(=O)c2ccc(Cl)c(S(=O)(=O)N3CCCCC3)c2)CC1	-2	i	i	-9	/	/
COCCn1c(SCC(=O)NCC2CCCO2)nc2c(c1=O)SCC2 (stereo not given)	-6	i	i	10	/	/
O=C(N/N=C/c1sc2ccccc2c1O)c1ccccc1	21	-20*	i	18	-81%*	-55*
CC(C)(CO)NC(=O)c1ccc2c(c1)C(=O)c1ccccc1-2	-8	i	i	-6	/	/
Fc1ccc(CSc2nc3ncccc3[nH]2)cc1	4	-6*	i	17	i	i
O=C(c1ccc(O)cc1)c1ccc(Cl)cc1	-18	-6*	i	-20	50%*	i
SMILES	T cruzi inh	CHT block	CHT allo act	PolyA inh	CHT block conf	HEK293 CHT ctr
CC(C)COC(=O)c1cc(-c2ccc(/C=N/n3cnnc3)o2)ccc1Cl	23	i	i	-1	/	/
Cc1ccccc1NC(=O)c1ccc(CN2CCc3ccccc3C2)cc1	2	i	i	13	/	/
O=C(Nc1ccc(N2CCOCC2)cc1)c1ccc(COc2ccccc2)cc1	9	i	i	14	/	/
O=C(CCC(=O)N1CCN(c2ccccc2F)CC1)N1CCN(c2ccc(F)cc2)CC1	2	-5.4*	i	6	69%*	i
COc1cccc2cc(C(=O)c3ccc([N+](=O)[O-])cc3)oc12	7	i	i	-18	/	/
Cc1nc2ccccc2n1CSc1ccccc1	2	i	i	-8	i	i
Clc1cccc(CNCCNCc2cccc(Cl)c2)c1	6	-7*	i	-13	70%*	i
Cc1cccc(OCc2nnc(SCC(=O)N3c4ccccc4CCc4ccccc43)o2)c1	30	i	i	-1	/	/
CC(C)c1ccc(/C=C(\NC(=O)c2ccccc2)C(=O)NCCCn2ccnc2)cc1	3	-8.2*	i	5	23%*	i
O=S1(=O)CCN2C=Nc3sc4c(c3C2=N1)CCCC4	-12	i	i	3	/	/
Cc1ccc2nc(N(CCCN(C)C)C(=O)c3ccc(S(=O)(=O)N4CCc5ccccc5C4)cc3)sc2c1	28	i	i	13	/	/
CCCNC(=O)N1CCCC(C(=O)c2cccc(Cl)c2)C1 (stereo not given)	0	-5.2*	i	5	60%*	i
CCNC(=O)C1=C(O)c2sccc2N(C)S1(=O)=O	-17	i	i	14	/	/
CC1CCCN(c2c([N+](=O)[O-])c(=O)oc3ccccc23)C1 (stereo not given)	-14	i	i	-7	/	/
O=C(Nc1ccccc1Cl)c1ccc(S(=O)(=O)NCC2CCCO2)cc1 (stereo not given)	-13	-6.4*	i	6	31%*	i
COc1ccc(-n2c(CCC(=O)O)ccc2-c2ccc(F)cc2)c(OC)c1	-12	i	i	23	/	/
CN1CCc2c(sc(NC(=O)c3ccco3)c2C(N)=O)C1	-5	i	i	6	/	/
Cc1ccc2sc(N(CCN(C)C)C(=O)c3ccc(S(=O)(=O)N4CC(C)OC(C)C4)cc3)nc2c1C (stereo not given)	31	i	i	-1	/	/
Cc1cccc(C)c1OCc1cc(C(=O)N2CCN(C3CCCC3)CC2)no1	29	-6.3*	i	7	53%*	i
COc1ccc(NC(=O)COc2ccc3c(C)cc(=O)oc3c2)cc1S(=O)(=O)N1CCCCC1	9	i	i	-10	/	/
O=C(CCl)N(C1CCCC1)C1CCS(=O)(=O)C1 (stereo not given)	-2	-5.1*	i	-12	i	i
